Tests used:
Aldehyde oxidase [1] = target: T1, Aldehyde oxidase (Homo sapiens, UniProt Q06278); assay: Substrate activity at aldehyde oxidase in human liver cytosol assessed as mono-oxide metabolite formation at 10 uM measured after 3 hrs in presence of AOX inhibitor raloxifene by UPLC/Q-TOF MS analysis; format: ADME, subcellular
T1 sequence (Q06278 whole entry): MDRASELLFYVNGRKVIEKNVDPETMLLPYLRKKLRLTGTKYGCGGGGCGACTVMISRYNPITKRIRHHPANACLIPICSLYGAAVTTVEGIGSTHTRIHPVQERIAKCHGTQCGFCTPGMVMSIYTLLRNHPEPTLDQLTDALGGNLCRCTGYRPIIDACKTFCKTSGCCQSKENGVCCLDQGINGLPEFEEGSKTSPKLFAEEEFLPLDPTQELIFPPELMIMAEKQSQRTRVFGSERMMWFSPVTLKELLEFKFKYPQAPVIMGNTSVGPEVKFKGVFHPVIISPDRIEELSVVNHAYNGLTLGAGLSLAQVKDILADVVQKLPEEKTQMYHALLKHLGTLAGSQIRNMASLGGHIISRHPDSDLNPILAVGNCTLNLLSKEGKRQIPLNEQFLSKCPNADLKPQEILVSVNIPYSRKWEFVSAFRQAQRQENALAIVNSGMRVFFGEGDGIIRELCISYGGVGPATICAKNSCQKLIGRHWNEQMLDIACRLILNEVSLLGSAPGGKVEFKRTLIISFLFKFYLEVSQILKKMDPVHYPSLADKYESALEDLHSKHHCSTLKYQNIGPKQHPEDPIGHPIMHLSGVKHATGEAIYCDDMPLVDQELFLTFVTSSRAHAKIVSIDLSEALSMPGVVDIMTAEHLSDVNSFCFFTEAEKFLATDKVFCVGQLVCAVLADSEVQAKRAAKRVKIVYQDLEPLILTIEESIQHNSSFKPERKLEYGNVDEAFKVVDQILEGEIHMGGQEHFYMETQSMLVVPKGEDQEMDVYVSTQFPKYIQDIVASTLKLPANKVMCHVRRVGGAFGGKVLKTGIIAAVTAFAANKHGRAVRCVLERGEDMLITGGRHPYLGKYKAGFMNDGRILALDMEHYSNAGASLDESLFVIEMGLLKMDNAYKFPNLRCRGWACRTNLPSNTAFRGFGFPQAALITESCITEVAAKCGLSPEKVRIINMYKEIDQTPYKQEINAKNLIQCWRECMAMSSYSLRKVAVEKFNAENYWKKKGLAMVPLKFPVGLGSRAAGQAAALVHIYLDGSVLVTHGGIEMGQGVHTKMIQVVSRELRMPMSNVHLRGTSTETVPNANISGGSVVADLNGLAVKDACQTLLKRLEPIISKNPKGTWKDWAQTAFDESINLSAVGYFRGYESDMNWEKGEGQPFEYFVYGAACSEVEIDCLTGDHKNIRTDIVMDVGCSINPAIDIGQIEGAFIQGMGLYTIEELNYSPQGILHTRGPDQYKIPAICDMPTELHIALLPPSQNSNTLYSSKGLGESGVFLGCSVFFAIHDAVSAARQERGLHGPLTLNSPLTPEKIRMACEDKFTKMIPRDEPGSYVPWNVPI
How it was run: (§1)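 Human liver cytosol (2 mg/mL final protein) in 100 mM potassium phosphate pH 7.4 with 2 mM MgCl2, 10 μM test compound, 100 μM inhibitor, DMSO 1.1% final. Pre-incubated 3 min at 37°C, started by adding compound, run 3 h at 37°C, stopped with ice-cold acetonitrile. Supernatant analysed by UPLC/Q-TOF MS (positive ESI) for oxidative metabolite peak area. Inhibition ratio taken against no-inhibitor controls; triplicate.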

Aldehyde oxidase [2] = target: T1, Aldehyde oxidase; assay: Substrate activity at aldehyde oxidase in human liver cytosol assessed as mono-oxide metabolite formation at 10 uM measured after 3 hrs in presence of AOX inhibitor hydralazine by UPLC/Q-TOF MS analysis; format: ADME, subcellular; how it was run: as §1

Row | SMILES | Drug metabolism (Aldehyde oxidase [1]) | Drug metabolism (Aldehyde oxidase [2])
1 | O=C(c1cncc(Br)c1)N1CCC(N2CCCC2)CC1 | Metabolite_Notdetected | Metabolite_Notdetected
2 | N#C/C(=C\c1ccc(-c2cc(Cl)ccc2Cl)o1)C(=O)Nc1cccc2ncccc12 | Metabolite_Notdetected | Metabolite_Notdetected
3 | Cc1cc(Nc2ccc(NC(=O)c3ccc(Nc4ccnc5ccccc45)cc3)cc2)nc(N)n1 | Metabolite_Notdetected | Metabolite_Notdetected
4 | O=C(NCC(=O)N1CCCC1)Nc1ccc2cnccc2c1 | Metabolite_Notdetected | Metabolite_Notdetected
5 | Cl.Cl.Fc1cc(-c2cccc3ncc(-c4cnn(C5CCNCC5)c4)nc23)cc(F)c1CN1CCOCC1 | Metabolite_Notdetected | Metabolite_Notdetected
6 | Cl.O=C(Nc1ccccc1-c1cn2c(CN3CCNCC3)csc2n1)c1cnc2ccccc2n1 | Metabolite_Notdetected | Metabolite_Notdetected

Source: ChEMBL document CHEMBL4613262, “Revisiting Aldehyde Oxidase Mediated Metabolism in Drug-like Molecules: An Improved Computational Model” (J Med Chem, 2020)
